Measurements of several laboratories.
Lines come from different studies, so protocols differ.
Target: Serine/threonine-protein kinase PLK1 (PLK1, Homo sapiens, UniProt P53350)

| Compound | effect on | mode | method | tested at | quantity | value |
| --- | --- | --- | --- | --- | --- | --- |
| N#Cc1ccc(NC(=O)Nc2ccccc2)cc1 | cell-free assay | – | competition with immobilised ligand | 25 µM | remaining binding | 93% |
| COc1ccc2oc(-c3ccc4nc(N)oc4c3)c/c(=N\c3ccccc3NC(=O)CCN)c2c1 | binding | – | – | 1 µM | remaining binding | 98% |
| COc1ccc2[nH]c3c4[nH]c5ccc(OC)cc5c4c4c(c3c2c1)C(=O)NC4=O | binding | – | – | 1 µM | remaining binding | 90% |
| C=CC(=O)N1CCC([C@@H]2CCNc3c(C(N)=O)c(-c4ccc(Oc5ccccc5)cc4)nn32)CC1 | enzyme activity | inhibitor | – | 1 µM | inhibition | 31% |
| Cc1ccc(NC(=O)c2ccnc(C(F)(F)F)c2)cc1-c1cc(OCCO)nc(N2CCOCC2)c1 | binding | – | – | 1 µM | remaining binding | 94% |
| C1=C/COCc2cc(ccc2OCCN2CCCC2)Nc2nccc(n2)-c2cccc(c2)COC/1 | binding | – | – | 0.1 µM | remaining binding | 100% |
| CC#CC(=O)N1CCC[C@H]1c1nc(-c2ccc(C(=O)Nc3ccccn3)cc2)c2c(N)nccn12 | enzyme activity | inhibitor | – | 1 µM | inhibition | 36% |
| CCCCC(=O)Nc1ccc(-c2ccc3ncn(CCC)c(=O)c3c2)cn1 | binding | – | competition with immobilised ligand | 0.5 µM | remaining binding | 100% |
